From ChEMBL document CHEMBL4346670, “Discovery of Novel Janus Kinase (JAK) and Histone Deacetylase (HDAC) Dual Inhibitors for the Treatment of Hematological Malignancies” (J Med Chem, 2019)

Tests used:
MOLT-4 = assay: Antiproliferative activity against human MOLT4 cells assessed as reduction in cell viability after 48 hrs by MTT assay; assay type: functional, cell-based; conditions: MOLT-4, 48 h
Method in brief: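 Cells kept in RPMI1640 with 10% FBS at 37 °C, 5% CO2. Seeded and grown for 12 h, then exposed to a range of compound concentrations for 48 h. 0.5% MTT added for 4 h, formazan dissolved in DMSO, absorbance read at 570 nm.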

Histone deacetylase 2 = Histone deacetylase 2 (Homo sapiens, UniProt Q92769); assay: Inhibition of HDAC2 (unknown origin) using Boc-Lys(acetyl)-AMC as substrate preincubated for 5 mins followed by substrate addition and measured after 30 mins by fluorescence assay
HEL [1] = assay: Induction of apoptosis in HEL cells assessed as necrotic apoptotic cells at 1 uM after 24 hrs by Annexin-V/propidium iodide staining-based flow cytometric analysis (reference value: 0.011%); assay type: functional, Homo sapiens
[2] = biological target: T1, Protein deacetylase HDAC6 (Homo sapiens, UniProt Q9UBN7); assay: Inhibition of HDAC6 (unknown origin) using Boc-Lys(acetyl)-AMC as substrate preincubated for 5 mins followed by substrate addition and measured after 30 mins by fluorescence assay
T1 sequence (Q9UBN7 whole entry): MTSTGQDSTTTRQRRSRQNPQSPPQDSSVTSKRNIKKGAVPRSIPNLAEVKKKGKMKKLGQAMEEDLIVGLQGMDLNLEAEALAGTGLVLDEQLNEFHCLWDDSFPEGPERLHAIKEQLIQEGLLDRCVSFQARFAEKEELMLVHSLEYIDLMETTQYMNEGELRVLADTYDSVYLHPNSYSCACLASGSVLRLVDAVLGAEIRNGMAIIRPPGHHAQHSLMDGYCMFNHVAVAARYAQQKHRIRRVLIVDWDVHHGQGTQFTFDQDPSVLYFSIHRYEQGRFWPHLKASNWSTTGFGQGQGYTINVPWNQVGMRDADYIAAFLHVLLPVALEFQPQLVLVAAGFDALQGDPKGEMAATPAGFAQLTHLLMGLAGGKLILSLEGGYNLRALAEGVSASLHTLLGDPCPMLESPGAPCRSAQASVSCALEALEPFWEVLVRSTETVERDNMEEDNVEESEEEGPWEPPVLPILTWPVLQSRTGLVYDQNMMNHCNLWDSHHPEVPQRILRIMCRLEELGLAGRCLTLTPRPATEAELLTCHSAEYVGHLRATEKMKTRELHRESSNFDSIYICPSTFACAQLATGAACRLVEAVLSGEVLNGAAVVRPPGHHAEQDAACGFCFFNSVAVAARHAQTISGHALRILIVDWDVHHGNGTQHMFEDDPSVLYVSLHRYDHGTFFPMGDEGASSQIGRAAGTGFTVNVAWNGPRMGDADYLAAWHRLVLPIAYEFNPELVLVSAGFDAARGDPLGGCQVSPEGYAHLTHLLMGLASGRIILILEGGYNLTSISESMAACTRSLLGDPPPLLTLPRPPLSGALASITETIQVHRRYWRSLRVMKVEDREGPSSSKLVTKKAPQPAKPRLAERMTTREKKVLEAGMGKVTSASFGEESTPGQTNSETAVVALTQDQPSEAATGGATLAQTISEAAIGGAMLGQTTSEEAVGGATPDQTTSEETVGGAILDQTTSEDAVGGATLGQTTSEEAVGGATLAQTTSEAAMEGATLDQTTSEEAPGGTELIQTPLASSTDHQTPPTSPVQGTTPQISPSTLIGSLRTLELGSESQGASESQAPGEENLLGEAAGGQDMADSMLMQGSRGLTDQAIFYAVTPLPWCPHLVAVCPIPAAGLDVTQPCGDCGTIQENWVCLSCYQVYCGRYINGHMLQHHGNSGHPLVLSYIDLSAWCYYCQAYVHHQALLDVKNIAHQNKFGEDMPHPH

[3] = biological target: Tyrosine-protein kinase JAK2 (Homo sapiens, UniProt O60674); assay: Inhibition of recombinant human JAK2 using Ulight-CAGAGAIETDKEYYTVKD as substrate measured after 60 mins by LANCE assay
K562 [4] = assay: Induction of apoptosis in human K562 cells assessed as viable cells at 1 uM after 24 hrs by Annexin-V/propidium iodide staining-based flow cytometric analysis (reference value: 85.7%); assay type: functional; conditions: Homo sapiens, K562, 24 h; read-out: Activity
HEL [5] = assay: Induction of apoptosis in HEL cells assessed as early apoptotic cells at 1 uM after 24 hrs by Annexin-V/propidium iodide staining-based flow cytometric analysis (reference value: 12.5%); assay type: functional, Homo sapiens
K562 [6] = assay: Induction of apoptosis in human K562 cells assessed as necrotic apoptotic cells at 1 uM after 24 hrs by Annexin-V/propidium iodide staining-based flow cytometric analysis (reference value: 0.827%); assay type: functional
HEL [7] = assay: Induction of apoptosis in HEL cells assessed as late apoptotic cells at 1 uM after 24 hrs by Annexin-V/propidium iodide staining-based flow cytometric analysis (reference value: 0.023%); assay type: functional, Homo sapiens
K562 [8] = assay: Induction of apoptosis in human K562 cells assessed as early apoptotic cells at 1 uM after 24 hrs by Annexin-V/propidium iodide staining-based flow cytometric analysis (reference value: 7.55%); assay type: functional
K562 [9] = assay: Antiproliferative activity against human K562 cells assessed as reduction in cell viability after 48 hrs by MTT assay; assay type: functional, cell-based; conditions: K562, 48 h
Jurkat = assay: Antiproliferative activity against human Jurkat cells assessed as reduction in cell viability after 48 hrs by MTT assay; assay type: functional, cell-based
HEL [10] = assay: Induction of apoptosis in HEL cells assessed as viable cells at 1 uM after 24 hrs by Annexin-V/propidium iodide staining-based flow cytometric analysis (reference value: 87.5%); assay type: functional, Homo sapiens; conditions: Homo sapiens, HEL, 24 h; read-out: Activity
[11] = biological target: Tyrosine-protein kinase JAK1 (Homo sapiens, UniProt P23458); assay: Inhibition of recombinant human JAK1 using Ulight-CAGAGAIETDKEYYTVKD as substrate measured after 60 mins by LANCE assay
Method in brief: (§1)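 Human recombinant JAK enzyme assays run by a contract lab. IC50 was taken from a non-linear curve fit, with all parameters allowed to float. Assays were run in replicate (n>2) and reported as mean ± SD.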

[12] = biological target: Non-receptor tyrosine-protein kinase TYK2 (Homo sapiens, UniProt P29597); assay: Inhibition of recombinant human TYK2 using Ulight-CAGAGAIETDKEYYTVKD as substrate measured after 60 mins by LANCE assay; method in brief: as §1
HEL [13] = assay: Antiproliferative activity against HEL cells harboring JAK2 V617F mutant assessed as reduction in cell viability after 48 hrs by MTT assay; assay type: functional, cell-based; conditions: Homo sapiens
Histone deacetylase = assay: Inhibition of HDAC in human HeLa nuclear extract using Boc-Lys(acetyl)-AMC as substrate preincubated for 5 mins followed by substrate addition and measured after 30 mins by fluorescence assay; assay type: cell-based
K562 [14] = assay: Induction of apoptosis in human K562 cells assessed as late apoptotic cells at 1 uM after 24 hrs by Annexin-V/propidium iodide staining-based flow cytometric analysis (reference value: 5.87%); assay type: functional

Tyrosine-protein kinase JAK1, sequence (P23458 whole entry): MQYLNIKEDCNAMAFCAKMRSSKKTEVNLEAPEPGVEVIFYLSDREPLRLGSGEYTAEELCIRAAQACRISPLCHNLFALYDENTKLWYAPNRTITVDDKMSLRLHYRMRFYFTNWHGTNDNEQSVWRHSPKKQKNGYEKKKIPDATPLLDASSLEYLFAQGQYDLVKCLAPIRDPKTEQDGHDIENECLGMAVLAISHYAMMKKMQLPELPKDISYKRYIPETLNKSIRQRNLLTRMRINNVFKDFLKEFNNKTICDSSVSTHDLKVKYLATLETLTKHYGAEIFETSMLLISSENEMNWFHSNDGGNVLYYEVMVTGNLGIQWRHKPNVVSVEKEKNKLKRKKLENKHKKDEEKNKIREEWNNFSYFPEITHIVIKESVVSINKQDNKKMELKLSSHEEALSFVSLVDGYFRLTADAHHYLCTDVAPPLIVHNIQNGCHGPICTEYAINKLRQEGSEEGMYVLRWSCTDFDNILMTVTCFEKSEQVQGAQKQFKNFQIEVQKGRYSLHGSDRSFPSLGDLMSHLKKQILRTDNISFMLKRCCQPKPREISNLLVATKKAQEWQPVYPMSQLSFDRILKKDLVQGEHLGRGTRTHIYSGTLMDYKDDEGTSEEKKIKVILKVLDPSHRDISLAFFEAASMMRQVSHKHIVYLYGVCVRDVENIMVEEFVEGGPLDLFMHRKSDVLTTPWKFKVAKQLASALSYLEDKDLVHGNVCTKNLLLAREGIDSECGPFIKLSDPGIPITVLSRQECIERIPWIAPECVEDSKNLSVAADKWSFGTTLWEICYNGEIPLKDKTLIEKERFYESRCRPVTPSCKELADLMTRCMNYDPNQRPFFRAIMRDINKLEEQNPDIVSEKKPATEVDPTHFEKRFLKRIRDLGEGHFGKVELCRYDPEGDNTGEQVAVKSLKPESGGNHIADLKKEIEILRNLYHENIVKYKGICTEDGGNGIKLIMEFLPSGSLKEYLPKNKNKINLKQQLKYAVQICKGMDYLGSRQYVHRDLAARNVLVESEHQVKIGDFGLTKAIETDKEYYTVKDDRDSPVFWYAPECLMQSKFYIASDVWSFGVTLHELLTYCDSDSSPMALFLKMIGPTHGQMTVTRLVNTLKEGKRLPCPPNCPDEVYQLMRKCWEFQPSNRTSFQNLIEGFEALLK
Non-receptor tyrosine-protein kinase TYK2, sequence (P29597 whole entry): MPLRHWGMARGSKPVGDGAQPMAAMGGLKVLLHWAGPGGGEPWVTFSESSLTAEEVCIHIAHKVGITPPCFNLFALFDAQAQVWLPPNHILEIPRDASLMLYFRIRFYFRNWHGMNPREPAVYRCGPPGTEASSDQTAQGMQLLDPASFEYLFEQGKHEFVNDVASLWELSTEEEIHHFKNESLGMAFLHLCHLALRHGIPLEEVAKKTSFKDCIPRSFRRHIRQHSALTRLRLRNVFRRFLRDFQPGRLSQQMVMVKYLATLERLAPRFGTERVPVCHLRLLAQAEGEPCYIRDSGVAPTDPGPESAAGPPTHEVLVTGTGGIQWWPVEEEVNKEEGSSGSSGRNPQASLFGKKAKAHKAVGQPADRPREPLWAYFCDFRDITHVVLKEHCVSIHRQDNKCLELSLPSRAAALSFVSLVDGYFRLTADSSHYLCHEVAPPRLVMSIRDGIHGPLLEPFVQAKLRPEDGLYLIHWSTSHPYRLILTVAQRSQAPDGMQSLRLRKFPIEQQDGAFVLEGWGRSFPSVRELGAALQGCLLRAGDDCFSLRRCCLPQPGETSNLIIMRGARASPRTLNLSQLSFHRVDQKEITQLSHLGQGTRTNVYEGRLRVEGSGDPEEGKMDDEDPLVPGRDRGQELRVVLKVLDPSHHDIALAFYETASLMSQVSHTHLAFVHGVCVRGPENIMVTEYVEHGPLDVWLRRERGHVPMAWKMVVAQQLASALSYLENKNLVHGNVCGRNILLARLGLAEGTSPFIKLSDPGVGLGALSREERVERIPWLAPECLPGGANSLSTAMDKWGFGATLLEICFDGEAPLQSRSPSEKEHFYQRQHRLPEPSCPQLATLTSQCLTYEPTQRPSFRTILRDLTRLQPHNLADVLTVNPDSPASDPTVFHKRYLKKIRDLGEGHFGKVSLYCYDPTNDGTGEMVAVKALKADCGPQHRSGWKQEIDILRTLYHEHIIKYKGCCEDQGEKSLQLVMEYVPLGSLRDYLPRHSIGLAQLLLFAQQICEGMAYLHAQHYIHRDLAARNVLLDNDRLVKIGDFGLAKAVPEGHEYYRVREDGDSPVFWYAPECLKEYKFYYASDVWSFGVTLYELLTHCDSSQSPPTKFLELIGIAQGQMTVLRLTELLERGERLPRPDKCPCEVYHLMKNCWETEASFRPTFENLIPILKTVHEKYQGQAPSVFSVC
Histone deacetylase 2, sequence (Q92769 whole entry): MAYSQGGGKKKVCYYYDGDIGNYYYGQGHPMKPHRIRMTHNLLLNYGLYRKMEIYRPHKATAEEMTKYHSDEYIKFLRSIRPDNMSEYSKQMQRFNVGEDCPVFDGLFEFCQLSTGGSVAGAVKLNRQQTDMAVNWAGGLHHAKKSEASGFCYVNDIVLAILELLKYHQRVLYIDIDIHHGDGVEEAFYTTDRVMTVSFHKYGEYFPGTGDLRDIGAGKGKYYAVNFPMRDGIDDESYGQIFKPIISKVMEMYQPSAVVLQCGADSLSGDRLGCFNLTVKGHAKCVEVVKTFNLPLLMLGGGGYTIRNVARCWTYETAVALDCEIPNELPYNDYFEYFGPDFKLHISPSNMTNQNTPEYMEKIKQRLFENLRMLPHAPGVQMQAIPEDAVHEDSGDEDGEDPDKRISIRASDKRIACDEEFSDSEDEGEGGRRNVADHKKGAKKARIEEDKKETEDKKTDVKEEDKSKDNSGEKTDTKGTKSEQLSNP
Tyrosine-protein kinase JAK2, sequence (O60674 whole entry): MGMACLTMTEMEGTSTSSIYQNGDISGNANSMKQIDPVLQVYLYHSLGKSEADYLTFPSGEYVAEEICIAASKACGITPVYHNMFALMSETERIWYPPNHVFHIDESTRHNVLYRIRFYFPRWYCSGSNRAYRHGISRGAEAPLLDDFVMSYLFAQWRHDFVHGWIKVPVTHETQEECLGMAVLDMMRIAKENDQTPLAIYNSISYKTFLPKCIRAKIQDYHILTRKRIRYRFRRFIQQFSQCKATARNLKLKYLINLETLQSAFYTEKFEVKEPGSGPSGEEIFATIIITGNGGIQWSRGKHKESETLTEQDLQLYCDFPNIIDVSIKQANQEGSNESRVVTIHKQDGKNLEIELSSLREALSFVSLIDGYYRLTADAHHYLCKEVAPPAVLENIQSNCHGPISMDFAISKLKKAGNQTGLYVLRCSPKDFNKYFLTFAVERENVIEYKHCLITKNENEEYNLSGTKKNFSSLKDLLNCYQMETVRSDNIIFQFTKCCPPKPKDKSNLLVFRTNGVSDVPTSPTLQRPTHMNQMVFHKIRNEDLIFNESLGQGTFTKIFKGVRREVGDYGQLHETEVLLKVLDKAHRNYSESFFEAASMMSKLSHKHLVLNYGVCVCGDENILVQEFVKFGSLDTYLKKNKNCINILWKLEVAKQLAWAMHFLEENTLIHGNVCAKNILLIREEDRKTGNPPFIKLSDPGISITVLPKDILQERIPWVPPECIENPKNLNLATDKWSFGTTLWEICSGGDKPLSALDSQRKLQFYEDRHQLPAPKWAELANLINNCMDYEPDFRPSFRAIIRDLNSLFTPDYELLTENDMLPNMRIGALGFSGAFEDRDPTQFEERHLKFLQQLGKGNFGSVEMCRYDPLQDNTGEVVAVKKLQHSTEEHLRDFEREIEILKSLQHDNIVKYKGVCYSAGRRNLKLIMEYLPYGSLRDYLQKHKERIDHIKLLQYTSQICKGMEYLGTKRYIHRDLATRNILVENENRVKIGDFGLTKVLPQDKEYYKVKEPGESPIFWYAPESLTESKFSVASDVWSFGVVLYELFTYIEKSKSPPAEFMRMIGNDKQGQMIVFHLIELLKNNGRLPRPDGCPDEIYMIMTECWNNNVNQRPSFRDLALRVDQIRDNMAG

IC50 (MOLT-4) [nM] | IC50 (Histone deacetylase 2) [nM] | IC50 [2] [nM] | IC50 [3] [nM] | IC50 (K562 [9]) [nM] | IC50 (Jurkat) [nM] | IC50 [11] [nM] | IC50 [12] [nM] | IC50 (Histone deacetylase) [nM] | Structure (SMILES) | Activity (HEL [1]) [%] | viability at 1 µM (K562 [4]) [%] | Activity (HEL [5]) [%] | Activity (K562 [6]) [%] | Activity (HEL [7]) [%] | Activity (K562 [8]) [%] | viability at 1 µM (HEL [10]) [%] | IC50 (HEL [13]) [nM] | Activity (K562 [14]) [%]
80 | 120 | 14 | 4 | 490 | 60 | 4.8 | 49 | 2 | O=C(CCCCCn1cc(Nc2ncc(Cl)c(Nc3ccc(Cl)cc3)n2)cn1)NO | 7.97 | 17.6 | 27.8 | 1.07 | 60 | 34.4 | 4.31 | 90 | 46.9
130 | 130 | 41 | 10 | 380 | 100 | 15 | 67 | 20 | O=C(CCCCCCn1cc(Nc2ncc(Cl)c(Nc3cccc(Cl)c3)n2)cn1)NO | 2.58 | 53.6 | 22.8 | 1.14 | 68.7 | 15.3 | 5.97 | 140 | 30
